Source: ChEMBL document CHEMBL1132804, “Inhibitors of src tyrosine kinase: the preparation and structure-activity relationship of 4-anilino-3-cyanoquinolines and 4-anilinoquinazolines” (Bioorg Med Chem Lett, 2000)
pIC50: −log10 of the molar value.

What was measured:
[1] = molecular target: T1, Proto-oncogene tyrosine-protein kinase Src (Homo sapiens, UniProt P12931); assay: In vitro inhibition of c-src tyrosine kinase.
Summary of the method: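 ELISA tyrosine kinase kit format. ATP was then added to start the reaction, which ran 1 h at 30 °C and was stopped with EDTA. Duplicate testing; IC50 is the average of two determinations.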

[2] = molecular target: T1, Proto-oncogene tyrosine-protein kinase Src; assay: Inhibition of Src kinase at 1000 nM ATP
Summary of the method: (§1)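 ATP-dependence study in the same ELISA format. Human c-Src protein (3 units/reaction) and cdc2 substrate peptide were in Tris-HCl pH 7.5 buffer with MgCl₂, EGTA and Na₃VO₄. Compound preincubation was 10 min at 30 °C. The reaction was started with ATP at four final levels (100, 500, 1000, 5000), run 1 h at 30 °C and stopped with EDTA. IC50 was determined at each ATP level.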

[3] = molecular target: T1, Proto-oncogene tyrosine-protein kinase Src; assay: Inhibition of Src kinase at 100 nM ATP; summary of the method: as §1
[4] = molecular target: T1, Proto-oncogene tyrosine-protein kinase Src; assay: Inhibition of Src kinase at 5000 nM ATP; summary of the method: as §1
[5] = molecular target: T1, Proto-oncogene tyrosine-protein kinase Src; assay: Inhibition of Src kinase at 500 nM ATP; summary of the method: as §1

T1 sequence (P12931 2-536 limits assumed): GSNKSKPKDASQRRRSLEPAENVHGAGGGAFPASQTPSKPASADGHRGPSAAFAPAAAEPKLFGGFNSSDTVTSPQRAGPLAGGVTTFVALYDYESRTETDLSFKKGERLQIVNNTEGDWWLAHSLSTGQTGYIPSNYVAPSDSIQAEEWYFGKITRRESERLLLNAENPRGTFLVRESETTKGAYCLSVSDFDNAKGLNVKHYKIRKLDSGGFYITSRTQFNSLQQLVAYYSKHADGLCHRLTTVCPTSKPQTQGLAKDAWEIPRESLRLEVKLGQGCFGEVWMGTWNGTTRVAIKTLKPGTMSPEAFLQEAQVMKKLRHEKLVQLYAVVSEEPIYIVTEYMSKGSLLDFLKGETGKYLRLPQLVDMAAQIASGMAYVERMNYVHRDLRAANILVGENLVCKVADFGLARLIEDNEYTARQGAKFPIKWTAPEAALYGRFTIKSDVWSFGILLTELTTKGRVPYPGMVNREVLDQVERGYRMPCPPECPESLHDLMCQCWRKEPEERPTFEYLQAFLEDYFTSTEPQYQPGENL

Structure (SMILES) | pIC50 [1] | other results
COc1ccc(Nc2c(C#N)cnc3cc(OC)c(OC)cc23)cc1OC | 6.02 | –
COc1cc2ncc(C#N)c(Nc3cc(OC)c(OC)c(OC)c3)c2cc1OC | 7.46 | pIC50 [2]: 6.72; pIC50 [3]: 7.47; pIC50 [4]: 6.19; pIC50 [5]: 6.97
CCCCCCCCCCCCOc1c(OC)cc(Nc2c(C#N)cnc3cc(OC)c(OC)cc23)cc1OC | 6.74 | –
COc1cc2ncc(C#N)c(Nc3cc(OC)c(OC)c(OC)c3C)c2cc1OC | 6.33 | –
COc1cc2ncc(CO)c(Nc3cc(OC)c(OC)c(OC)c3)c2cc1OC | < 5.00 | –
COc1cc2ncc(C#N)c(Oc3cc(OC)c(OC)c(OC)c3)c2cc1OC | 6.54 | –
CCCCCCCCCCCCOc1c(OC)cc(Nc2ncnc3cc(OC)c(OC)cc23)cc1OC | 5.28 | –
COc1cc2ncc(C#N)c(Nc3cc(OC)c(OC)c(OC)c3Br)c2cc1OC | 6.77 | –
COc1cc2ncc(C#N)c(Nc3cc(OC)c(OC(C)C)c(OC)c3)c2cc1OC | 6.96 | –
COc1cc(Nc2c(C#N)cnc3cc(OC)c(OC)cc23)cc(OC)c1 | 6.01 | –
COc1cc2c(Nc3cc(OC)c(OC)c(OC)c3)c(C#N)cnc2cc1OCCCN1CCC(O)CC1 | 8.26 | –
COc1cc2ncnc(Nc3cc(OC)c(OC(C)(C)C)c(OC)c3)c2cc1OC | 5.57 | –
CCOc1c(OC)cc(Nc2ncnc3cc(OC)c(OC)cc23)cc1OC | 6.47 | –
CCCCOc1c(OC)cc(Nc2ncnc3cc(OC)c(OC)cc23)cc1OC | 6.31 | –
CCOC(=O)c1cnc2cc(OC)c(OC)cc2c1Nc1cc(OC)c(OC)c(OC)c1 | < 5.00 | –
CCOc1c(OC)cc(Nc2c(C#N)cnc3cc(OC)c(OC)cc23)cc1OC | 7.20 | –
COc1cc2nccc(Nc3cc(OC)c(OC)c(OC)c3)c2cc1OC | 6.70 | –
COc1cc2c(Nc3cc(OC)c(OC)c(OC)c3)c(C#N)cnc2cc1OCCCN1CCCCC1 | 8.28 | –
COc1cc2ncnc(Nc3cc(OC)c(OC)c(OC)c3)c2cc1OC | 6.55 | –
COc1cc2ncnc(Nc3cc(OC)c(OC(C)C)c(OC)c3)c2cc1OC | 6.08 | –
